# Source: PubChem BioAssay
# NPY-Y1 antag: blocks the human neuropeptide Y Y1 receptor; 1% of 200,000 active; HEK293-CNG Y1 cells, membrane potential fluorescence; NPY at EC95, then isoproterenol; inhibition, % at 3.6 µM; P25929;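 active = inhibition above the campaign mean inhibition of all tested compounds plus 3 SD, cut at about 20% in these data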;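 note: 0% = DMSO wells given NPY plus isoproterenol and 100% = isoproterenol alone without NPY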
# Target sequence (P25929 whole entry, looked up): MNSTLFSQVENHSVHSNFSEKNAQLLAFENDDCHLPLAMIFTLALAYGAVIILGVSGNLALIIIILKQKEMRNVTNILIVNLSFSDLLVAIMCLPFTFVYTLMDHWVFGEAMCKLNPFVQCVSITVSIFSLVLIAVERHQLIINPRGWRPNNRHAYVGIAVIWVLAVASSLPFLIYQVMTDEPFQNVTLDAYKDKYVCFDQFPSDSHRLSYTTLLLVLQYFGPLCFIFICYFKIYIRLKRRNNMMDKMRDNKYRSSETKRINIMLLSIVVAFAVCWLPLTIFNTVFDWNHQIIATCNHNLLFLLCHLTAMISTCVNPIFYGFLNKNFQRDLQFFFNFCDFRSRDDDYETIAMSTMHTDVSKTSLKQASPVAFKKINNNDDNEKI
#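 Material: HEK293 Y1/CNG channel cell line; also added: NPY (25 nM), isoproterenol (1 µM), Ro 20-1724 (25 µM); doses: one concentration, 3.6 µM, in 0.4% DMSO; schedule: compound incubation 1 h at room temperature, readout 45 min post-stimulation; technique: membrane potential fluorescence; measure: fluorescence ratio normalized to % inhibition between controls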
# NPY-Y2 PAM-ag: potentiates or activates human NPY-Y2 receptor | P49146 | cells expressing NPY-Y2, potentiator/agonist read-out | activation, % at 3.6 µM | 0.45% of 220,000 active; in the data active = activation above about 27%;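 note: cells stimulated with NPY near EC25 plus isoproterenol at EC100; 0% = vehicle plus submaximal agonist and 100% = vehicle plus saturating agonist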
# Measles CPE: protection of cells from measles virus. Measles virus-infected cells, CPE protection, absorbance. protection (pct of control), % at 4 µM. 1.5% of 140,000 active; in the data active = protection mostly above about 24%, no sharp cut-off; inactive = mostly below about 26%
# NPY1 pot ag: human NPY-Y1 potentiation or agonism, primary screen; 0.37% of 220,000 active; AID 1304; activation, % at 3.6 µM; NPY-Y1 expressing cells, potentiator/agonist activation; P25929; in the data active = activation above about 33%, passing the limit was not always enough;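 note: cells stimulated with NPY at EC10 then isoproterenol at EC100; 0% = low agonist plus stimulus and 100% = saturating agonist plus stimulus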
# Rad51 HR inh: blocks human Rad51 in homologous recombination. hRad51 DNA strand exchange, fluorescence dequenching. inhibition, % at 10 µM. 0.085% of 200,000 active;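 active = inhibition above 40% at the single screening dose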;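 note: 0% = DMSO control wells and 100% = blanks with heterologous ssDNA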
#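 Test system: preformed human Rad51 ssDNA filaments. Compound dosing: single dose, 10 µM final compound. Incubation: filaments 15 min 37 °C, then compound 30 min. Technique: FRET fluorescence dequenching, excitation 485 nm, emission 520 nm. Read-out basis: percent inhibition from fluorescence, normalised to plate control and blank means. Benchmarks: plate controls and plate blanks.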
# NPY Y2 blocker: NPY-Y2 (human) receptor antagonism; P49146; NPY-Y2 expressing cells, antagonist mode; inhibition, % at 2.7 µM; 0.99% of 140,000 active; in the data active = inhibition above about 17%;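 note: 0% = vehicle with agonist challenge and 100% = reference antagonist with challenge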
# Active calls of the source: *; / = no result shown. This is a sample that favours compounds with a hit; in the whole collection about 2.8% have one here.
SMILES,NPY-Y1 antag,NPY-Y2 PAM-ag,Measles CPE,NPY1 pot ag,Rad51 HR inh,NPY Y2 blocker
O=C(c1cc2sccc2n1Cc1ccccc1)N1CCN(c2nc3ccccc3s2)CC1,10.9,18.2,15.1,6.1,-1.5,7.5
CC1(C)Cc2ccccc2C(N/N=C/c2ccc(Cl)cc2)=N1,-3.3,3.3,1.4,9.2,12.3,0.9
O=C(Cc1c(F)cccc1Cl)NCCCn1ccnc1,4.2,18.9,44.8*,10.7,4.5,1.1
Cc1ccc(C(=O)Nc2ccc3cn[nH]c3c2)cc1S(=O)(=O)N1CCCCC1,3.5,-5.9,0.7,0.0,-3.9,1.7
COc1cccc(N2C(=O)CC(N3CCN(C(=O)c4ccco4)CC3)C2=O)c1 (centres undefined),2.6,-9.9,73.5*,-9.1,-0.8,4.9
COc1ccccc1NC(=O)CC1C(=O)Nc2ccccc2N1C(=O)c1ccccc1 (centres undefined),3.0,0.2,/,13.4,2.5,/
Cc1ccc(S(=O)(=O)N(C)CC(=O)N/N=C/c2ccc(C)o2)cc1,/,-14.6,/,24.8,5.0,/
COc1ccc(C(=O)CNc2ccc(C)cc2C)cc1,/,-4.6,/,-6.0,5.9,/
Cc1ccc(C)c(OCC(=O)Nc2nonc2NC(=O)COc2cc(C)ccc2C)c1,23.6*,-8.4,15.8,-72.1,3.3,20.7*
CCCCC(Nc1ncnc2ccccc12)C(=O)O (centres undefined),0.7,5.6,6.9,13.1,72.9*,2.0
Clc1ccccc1OCc1nnc2n1CCCCC2,/,6.7,/,6.1,-0.4,/
COc1cccc(/C=N/NC(=O)C(C)Cn2cnc3ccccc32)c1 (centres undefined),/,1.3,/,37.2,4.8,/
Cc1nc2c3cc(Cl)ccc3n(CCN3CCCCC3)c2s1,25.1*,-32.2,4.5,-19.2,18.3,33.3*
O=C(COc1ccccc1[N+](=O)[O-])N(Cc1ccccc1)c1ccccn1,-4.5,-6.3,/,-15.8,6.7,/
CCC(C)NS(=O)(=O)c1ccc(NC(=O)C(Sc2ccccc2)c2ccccc2)cc1 (centres undefined),-1.8,11.3,32.1*,26.1,0.1,-3.8
c1ccc(OCCn2c(-c3ccco3)nc3ccccc32)cc1,7.7,-21.4,5.4,-30.4,-1.5,4.8
Cc1cc(Nc2cccc(F)c2)nc(-c2ccccc2O)n1,-9.5,42.4*,18.9,39.8*,-5.0,-5.4
N#Cc1c(NC(=O)CSc2nc(N)cc(=O)[nH]2)sc2c1CCCC2,8.0,-4.2,/,2.1,-2.0,/
COCc1cc(N2CCCCC2)nc(-c2ccccc2)n1,3.0,3.4,/,-4.9,-1.4,/
COc1cccc(-c2[nH]nc3c2C(c2ccc(C)o2)C(C#N)=C(N)O3)c1 (centres undefined),28.5*,-16.0,22.9,15.4,-7.2,21.1*
O=C(c1nc2ncccn2n1)N1CCN(c2ccc(F)cc2)CC1,1.6,-2.2,34.3,3.9,-10.2,0.4
COc1ccc(-c2noc(CSc3nc4ccccc4c(=O)n3-c3ccccc3)n2)cc1,3.4,1.9,5.3,0.8,2.1,2.7
Cc1ccc(C(=O)Nc2ccc(S(=O)(=O)NCc3ccco3)cc2)cc1,0.6,-8.6,5.7,15.1,0.8,2.4
COc1ccc(OC)c(-n2c(-c3cc(-c4ccc(F)cc4)n[nH]3)n[nH]c2=S)c1,0.8,1.8,7.3,-23.5,-2.0,1.8
COc1ccc(C2=NN(C(=O)CSc3ncccn3)C(c3ccc(OC)cc3)C2)cc1 (centres undefined),-1.4,-6.4,63.2*,-4.6,-10.0,3.3
SMILES,NPY-Y1 antag,NPY-Y2 PAM-ag,Measles CPE,NPY1 pot ag,Rad51 HR inh,NPY Y2 blocker
COCCn1c(=O)[nH]c2cc(C(=O)NCC3CCCO3)ccc2c1=O (centres undefined),-2.5,11.9,11.4,74.1*,3.6,-0.7
CCOc1ccc(-c2nnc(NC(=O)c3ccc(OCC(C)C)c(OC)c3)o2)cc1,-1.3,-5.7,41.5*,-10.6,-4.5,2.1
CCc1cccc2c(C(=O)CN3C(=O)NC(C)(c4cccc5ccccc45)C3=O)c[nH]c12 (centres undefined),-12.6,37.3*,/,43.3*,/,/
CC(C)(C)n1nnnc1C(c1cccs1)N(Cc1ccccc1)Cc1ccco1 (centres undefined),26.9*,-9.8,11.4,-10.1,-6.8,19.6*
Cc1ccc(-n2nc(-c3ccco3)cc2C(=O)O)c(C)c1,4.6,-2.9,/,-30.9,-30.0,/
COc1cc(S(=O)(=O)NC2CCCCC2)c(C)cc1C,3.2,-3.3,/,1.5,/,/
Cc1ccc(C(=O)C[n+]2cc(-c3ccc(C)cc3)n3c2CCCCC3)cc1,79.1*,-10.3,16.9,-34.8,/,31.6*
CCCn1cc2c(c1-c1ccc(C)cc1)c(=O)n(C)c(=O)n2C,2.1,-4.9,/,23.9,/,/
Cc1ccc(Cl)cc1N1CCN(C(=O)COc2ccc(S(=O)(=O)NC(C)C)cc2)CC1,0.1,15.0,56.2*,-0.3,6.4,1.9
Cc1ccc(NC(=S)N2CCC(c3nc4ccccc4s3)CC2)cc1C,9.8,-11.8,29.3*,-12.8,-5.8,8.3
CCNC(=S)N/N=C/c1cc(C)n(-c2ccc(Cl)cc2)c1C,5.7,-15.0,/,-17.0,0.5,/
CCCSc1nc2c(c(=O)n1CC)SC(C)C2 (centres undefined),-2.0,3.4,92.9*,-13.8,/,3.6
CCCOC(=O)CN1C(=O)c2ccccc2C1=O,-1.8,1.3,19.9*,5.6,0.4,9.0
Cc1ccccc1C(=O)Nc1cc(S(=O)(=O)N2CCCCC2)ccc1N1CCN(C)CC1,3.7,-1.6,33.1*,-0.1,-14.5,3.0
CCSc1nnc(Cn2c(=O)sc3ccccc32)n1C,1.6,1.6,5.8,4.6,-1.4,1.7
Cc1cccc(OCCn2c(NC(=O)c3ccco3)nc3ccccc32)c1,33.5*,-53.4,1.9,-106.7,2.8,37.0*
CC(C)c1csc(CN2CCC(CO)(Cc3cccc(F)c3)CC2)n1,-1.8,15.2,/,23.5,2.2,/
Cc1nc(NCCCn2ccnc2)c2ccccc2n1,-0.2,0.7,3.8,12.7,-5.1,2.0
Clc1ccccc1-c1nnc2sc(C3COc4ccccc4O3)nn12 (centres undefined),4.8,-13.4,3.6,-60.5,-5.7,3.0
COc1ccc(N=CC2=C(Nc3ccc(OC)cc3)c3c(C)nn(-c4ccccn4)c3CC2)cc1,20.7*,2.8,/,-18.0,-3.6,13.3
Cc1cc(C(=O)CN2C(=O)NC3(CCCc4sccc43)C2=O)c(C)n1-c1ccc(Cl)cc1 (centres undefined),-0.3,3.2,38.8*,20.0,0.6,0.2
Cn1c(=O)c([N+](=O)[O-])c(NCc2ccccc2Cl)c2ccccc21,/,-12.2,/,10.0,-14.9,/
O=C(NCC1CCCO1)c1ccc(COc2ccc(F)cc2)o1 (centres undefined),-2.6,0.5,31.7*,-0.3,1.6,2.2
O=C(Oc1ccc(N(Cc2cccs2)C2=NS(=O)(=O)c3ccccc32)cc1)c1ccccc1F,3.5,-10.0,27.9*,28.2,0.5,3.5
[O-]/[N+](=C\c1ccc(OC(F)F)cc1)c1ccccc1,8.1,-3.0,42.3*,-1.6,-3.9,2.1
